Here are results for 12 molecules from ChEMBL document CHEMBL1143613, “Neurosteroid analogues. 10. The effect of methyl group substitution at the C-6 and C-7 positions on the GABA modulatory and anesthetic actions of (3alpha,5alpha)- and (3alpha,5beta)-3-hydroxypregnan-20-one” (J Med Chem, 2005).

A short description of assay [1]: Dose required for measuring loss of swimming reflex (LSR) in Xenopus laevis tadpoles. The format is functional. In a few lines:
(§1)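 Xenopus laevis tadpoles scored for loss of swimming (LSR) or righting (LRR) response. 10 animals were used at each of five or more concentrations. Error given as standard error of the mean.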

Assay [2] deals with GABA-A receptor; anion channel. Nature of the assay: Displacement of [35S]TBPS from picrotoxin site of GABA-A receptor of rat brain membranes. Type of assay: cell membranes, Membrane.
Assay [3] in a line: Dose required for measuring the loss of righting reflex (LRR) in Xenopus laevis tadpoles. Type of assay: functional. In short, it runs like this:
as §1

The target in assay [4] is T1, GABA-A receptor; alpha-1/beta-2/gamma-2 (Rattus norvegicus) (UniProt P18508+P62813+P63138). The experiment in a line: Ratio of currents mediated by rat Alpha-1-beta-2-gamma-2L GABA-A receptor expressed in Xenopus oocytes at 10 uM in presence of 2 uM GABA. The format is cell-based. As to conditions: Oocyte. In short, it runs like this:
(§2)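 Rat α1β2γ2L GABAA receptors expressed in Xenopus oocytes. Test compound at 0.1, 1 or 10 µM was co-applied with 2 µM GABA, the control GABA concentration. The value is the ratio of current with compound to current without it. At least four oocytes per concentration, with standard error of the mean.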

Assay [5] deals with T1, GABA-A receptor; alpha-1/beta-2/gamma-2 (Rattus norvegicus). Nature of the assay: Ratio of currents mediated by rat Alpha-1-beta-2-gamma-2L GABA-A receptor expressed in Xenopus oocytes at 1.0 uM in presence of 2 uM GABA. To be noted: Oocyte. The format is cell-based. In short, it runs like this:
as §2

The target is the same in assay [6]. The experiment in a line: Ratio of currents mediated by rat Alpha-1-beta-2-gamma-2L GABA-A receptor expressed in Xenopus oocytes at 0.1 uM in presence of 2 uM GABA. The format is cell-based. As to conditions: Oocyte. In a few lines: as §2
Assay [7] has the same target. The experiment in a line: Ratio of currents mediated by rat Alpha-1-beta-2-gamma-2L GABA-A receptor expressed in Xenopus oocytes at 10 uM in the absence of GABA. The format is cell-based. As to conditions: Oocyte. In short, it runs like this: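 Direct gating on rat α1β2γ2L GABAA receptors in Xenopus oocytes. Compound at 10 µM was applied with no GABA. The value is the compound-only current divided by the current from 2 µM GABA alone. At least four oocytes, with standard error of the mean.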

In the case of `CC(=O)[C@H]1CC[C@H]2[C@@H]3[C@H](C)C[C@@H]4C[C@H](O)CC[C@]4(C)[C@H]3CC[C@]12C`, the ED50 in assay [1] came out at 5500 nM; in assay [3], 1670 nM. For the same molecule, the IC50 (commonly the midpoint of a concentration-inhibition curve) in assay [2] was found to be 1040 nM.
In the case of `CC(=O)[C@H]1CC[C@H]2[C@@H]3[C@H](C)C[C@H]4C[C@@H](O)CC[C@]4(C)[C@H]3CC[C@]12C`, the results for the ED50 in assay [1] and in assay [3] were 5500 nM and 1630 nM, respectively.
As for `CC(=O)[C@H]1CC[C@H]2[C@@H]3[C@H](C)C[C@H]4C[C@H](O)CC[C@]4(C)[C@H]3CC[C@]12C`, the ED50 in assay [1] was 5500 nM; in assay [3], 2680 nM. In assay [2], this molecule came in with an IC50 of 5990 nM.
With `CC(=O)[C@H]1CC[C@H]2[C@@H]3CC[C@@H]4C[C@H](O)CC[C@]4(C)[C@H]3CC[C@]12C`, the ED50 in assay [1] was 300 nM; in assay [3] it was 60 nM. The Ratio in assay [4] came to 9.77; in assay [5], 2.82; in assay [6] it was 1.2; in assay [7] it was 0.06.
For the molecule `CC(=O)[C@H]1CC[C@H]2[C@@H]3C[C@@H](C)[C@@H]4C[C@H](O)CC[C@]4(C)[C@H]3CC[C@]12C`, the ED50 in assay [1] stood at 550 nM; in assay [3], 400 nM. The Ratio in assay [4] was 22.5; in assay [5] it was 4.36; in assay [6], 1.48; in assay [7] it was 0.62. This molecule also returned an IC50 in assay [2] of 45 nM.
On to `CC(=O)[C@H]1CC[C@H]2[C@@H]3CC[C@H]4C[C@H](O)CC[C@]4(C)[C@H]3CC[C@]12C`, for which the ED50 in assay [1] was found to be 5500 nM; in assay [3] it was 420 nM. Moreover, the Ratio amounted to 9.65 in assay [4], 3.89 in assay [5], 1.26 in assay [6] and 0.37 in assay [7].
Consider `CC(=O)[C@H]1CC[C@H]2[C@@H]3C[C@@H](C)[C@H]4C[C@H](O)CC[C@]4(C)[C@H]3CC[C@]12C`, for which the values for the ED50 in assay [1] and in assay [3] were 1050 nM and 510 nM, respectively. Besides, the Ratio stood at 10 in assay [4], 7.7 in assay [5], 2.5 in assay [6] and 0.59 in assay [7]. Further, the IC50 in assay [2] was 5.7 nM.
For `CC(=O)[C@H]1CC[C@H]2[C@@H]3[C@@H](C)C[C@@H]4C[C@H](O)CC[C@]4(C)[C@H]3CC[C@]12C`, the ED50 is 5500 nM in assay [1] and 1360 nM in assay [3]. This molecule also yielded an IC50 in assay [2] of 1240 nM.
Regarding `CC(=O)[C@H]1CC[C@H]2[C@@H]3C[C@H](C)[C@@H]4C[C@H](O)CC[C@]4(C)[C@H]3CC[C@]12C`, the ED50 in assay [1] came out at 5500 nM; in assay [3] it was 2660 nM. In addition, the Ratio in assay [4] stood at 2.51; in assay [5] it was 1.02; in assay [6], 0.96; in assay [7], 0.15. In assay [2], this molecule had an IC50 of 3080 nM.
For the molecule `CC(=O)[C@H]1CC[C@H]2[C@@H]3C[C@H](C)[C@H]4C[C@H](O)CC[C@]4(C)[C@H]3CC[C@]12C`, the ED50 is 8900 nM in assay [1] and 1400 nM in assay [3]. For the same molecule, the Ratio in assay [4] was 3.24; in assay [5], 1.17; in assay [6] it was 1.01; in assay [7] it was 0.06. Also, the IC50 in assay [2] stood at 2940 nM.
For the molecule `CC(=O)[C@H]1CC[C@H]2[C@@H]3[C@@H](C)C[C@H]4C[C@H](O)CC[C@]4(C)[C@H]3CC[C@]12C`, the ED50 came to 5500 nM in assay [1] and 1340 nM in assay [3]. For the same molecule, in assay [2], the IC50 was determined as 1240 nM.
Turning to `CC(=O)[C@H]1CC[C@H]2[C@@H]3[C@H](C)C[C@@H]4C[C@@H](O)CC[C@]4(C)[C@H]3CC[C@]12C`, the ED50 in assay [1] was found to be 10000 nM; in assay [3], 1250 nM. This molecule yielded a half-maximal inhibitory concentration (IC50) in assay [2] of 10800 nM.
